ChEMBL document CHEMBL4052605, “Lissoclibadin 1, a Polysulfur Aromatic Alkaloid from the Indonesian Ascidian Lissoclinum cf. badium, Induces Caspase-Dependent Apoptosis in Human Colon Cancer Cells and Suppresses Tumor Growth in Nude Mice” (J Nat Prod, 2017)

What was measured:
HCT-15 = experiment: Antiproliferative activity against human HCT15 cells after 24 hrs by WST-1 assay; format: functional, cell-based; settings: HCT-15, 24 h
Summary of the method: (§1)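 WST-1 viability assay. Cells seeded at 5 × 10^3 per well and grown 24 h, then given lissoclibadins at 0.1−40 μM (etoposide 1.0−100 μM) in triplicate for 24 h. WST-1 added and absorbance read 4 h later at 450 nm, background subtracted at 650 nm. Viability expressed as % of control; IC50 taken as 50% inhibition of viability. Three experiments, mean ± SD.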

HeLa S3 = experiment: Antiproliferative activity against human HeLaS3 cells after 24 hrs by WST-1 assay; format: functional, cell-based; settings: HeLa S3, 24 h; summary of the method: as §1

For `COc1c(OC)c2c(c(CCN(C)C)c1SC)Sc1c(OC)c(OC)c(SC)c(CCN(C)C)c1S2` [LISSOCLIBADIN 3], the IC50 (HCT-15) was 13.2 µM and the IC50 (HeLa S3) was 16 µM.
